How the values were obtained:
[1] = molecular target: Phosphatidylinositol 3-kinase regulatory subunit alpha/4,5-bisphosphate 3-kinase catalytic subunit delta isoform (Homo sapiens, UniProt P27986+O00329); assay: Inhibition of full length recombinant human N-terminal His6-tagged PI3K p110delta/human p85alpha expressed in baculovirus infected sf21 cells using PIP2 as substrate preincubated for 30 mins followed by substrate addition by HTRF assay
[2] = molecular target: T1, Phosphatidylinositol 4,5-bisphosphate 3-kinase catalytic subunit delta isoform (Homo sapiens, UniProt O00329); assay: Inhibition of PI3Kdelta in human THP1 cells assessed as reduction in MCSF-stimulated akt phosphorylation at Thr308 preincubated for 30 mins followed by MCSF stimulation for 3 mins by ELISA
T1 sequence (O00329 whole entry): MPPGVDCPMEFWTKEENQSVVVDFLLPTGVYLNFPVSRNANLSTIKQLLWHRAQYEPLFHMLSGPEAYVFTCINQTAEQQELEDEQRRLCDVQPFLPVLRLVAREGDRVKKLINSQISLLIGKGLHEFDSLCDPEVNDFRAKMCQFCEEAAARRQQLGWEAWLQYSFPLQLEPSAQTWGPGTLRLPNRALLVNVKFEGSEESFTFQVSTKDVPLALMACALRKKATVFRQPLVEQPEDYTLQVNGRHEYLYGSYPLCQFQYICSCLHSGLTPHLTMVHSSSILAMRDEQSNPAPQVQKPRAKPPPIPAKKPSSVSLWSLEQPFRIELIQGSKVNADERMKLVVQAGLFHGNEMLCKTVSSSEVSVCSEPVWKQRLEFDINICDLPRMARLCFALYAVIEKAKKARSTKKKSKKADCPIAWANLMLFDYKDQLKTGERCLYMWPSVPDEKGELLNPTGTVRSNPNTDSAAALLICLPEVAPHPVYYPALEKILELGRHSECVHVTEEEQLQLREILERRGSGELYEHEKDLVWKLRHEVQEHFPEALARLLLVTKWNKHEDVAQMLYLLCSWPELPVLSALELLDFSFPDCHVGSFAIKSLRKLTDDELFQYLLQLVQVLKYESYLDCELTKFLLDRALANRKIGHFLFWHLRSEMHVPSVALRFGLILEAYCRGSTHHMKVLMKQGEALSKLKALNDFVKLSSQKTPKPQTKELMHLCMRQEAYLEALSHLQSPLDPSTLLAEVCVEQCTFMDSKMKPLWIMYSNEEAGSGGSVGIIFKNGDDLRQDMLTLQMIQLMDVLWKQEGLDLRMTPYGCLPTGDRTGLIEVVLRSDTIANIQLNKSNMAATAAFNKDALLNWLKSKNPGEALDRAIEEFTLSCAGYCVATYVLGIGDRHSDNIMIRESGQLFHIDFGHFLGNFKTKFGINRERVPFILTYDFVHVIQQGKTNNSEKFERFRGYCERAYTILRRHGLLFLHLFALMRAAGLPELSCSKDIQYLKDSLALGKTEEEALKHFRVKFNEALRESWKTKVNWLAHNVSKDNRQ
Summary of the method: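 THP-1 cells exposed to compound for 30 min, then stimulated with MCSF at EC80 for 3 min; lysates assayed by ELISA for pAkt (Thr308).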

Chain of Phosphatidylinositol 3-kinase regulatory subunit alpha/4,5-bisphosphate 3-kinase catalytic subunit delta isoform (P27986 whole entry, one chain of several, canonical isoform): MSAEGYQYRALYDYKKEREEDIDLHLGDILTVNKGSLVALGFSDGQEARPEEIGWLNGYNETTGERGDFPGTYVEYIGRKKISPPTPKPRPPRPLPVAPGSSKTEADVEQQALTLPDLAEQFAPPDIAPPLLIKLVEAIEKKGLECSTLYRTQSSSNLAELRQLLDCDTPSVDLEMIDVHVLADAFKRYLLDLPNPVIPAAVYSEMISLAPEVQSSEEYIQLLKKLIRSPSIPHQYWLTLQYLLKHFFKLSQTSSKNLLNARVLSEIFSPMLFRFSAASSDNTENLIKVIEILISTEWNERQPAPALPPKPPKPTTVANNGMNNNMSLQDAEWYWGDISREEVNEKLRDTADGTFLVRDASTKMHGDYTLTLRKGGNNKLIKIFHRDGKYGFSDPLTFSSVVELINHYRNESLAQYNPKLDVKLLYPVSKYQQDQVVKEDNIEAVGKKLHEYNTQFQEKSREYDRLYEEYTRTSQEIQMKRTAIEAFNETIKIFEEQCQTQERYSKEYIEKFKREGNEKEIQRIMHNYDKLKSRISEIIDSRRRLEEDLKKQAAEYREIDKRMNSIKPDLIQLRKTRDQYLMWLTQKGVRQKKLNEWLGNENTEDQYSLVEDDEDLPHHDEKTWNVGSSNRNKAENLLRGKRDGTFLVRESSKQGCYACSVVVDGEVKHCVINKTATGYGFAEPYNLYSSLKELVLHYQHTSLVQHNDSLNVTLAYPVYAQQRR

## N#Cc1c(N)ncnc1NC(CC(F)(F)F)c1nn2cccc2c(=O)n1-c1ccccc1 (configuration not stated)
[1]
  IC50: 17 nM
[2]
  IC50: 51 nM
